The format of data set [1] is in vivo, human. The settings on record: for RLIN, linearity factor (ratio of multiple-dose AUC0–12 to single-dose AUC): 600 mg BID with food; for RAAUC, accumulation ratio based on AUC0–12 / RACmax, accumulation ratio based on Cmax: multiple (day 7) vs single (day 1) dosing, 600 mg BID; for trough concentrations reached steady-state levels after: BID treatment 600 mg. Put shortly:
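Fifteen healthy men took 600 mg (two 300 mg tablets) 30 min after starting a standardized meal on day 1, then twice daily on days 4–7. Plasma was sampled to 72 h after the single dose, at trough on days 4–6, and to 12 h on day 7. Samples underwent solid-phase extraction and LC-MS/MS. Accumulation ratios compared multiple- with single-dose AUC0–12 and Cmax. RLIN was multiple-dose AUC0–12 over single-dose AUC0–inf.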

Data set [2] can be described thus: ARIADME phase I pharmacokinetics/bioavailability study. The settings on record: for Cmax: healthy male subjects; for CL renal: plasma and urine, CLR; for half-life: t½; for AUC(0-inf): AUC0–inf; for AUC(0-t): AUC0–tlast; for tmax: median (range). Type of data set: in vivo, human. Put shortly:
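Six healthy fasted men took one oral 300 mg tablet, then a 100 µg IV 14C-microtracer as a 15-min infusion ending 3 h post-dose. Six others took an oral 14C-dose of 300 mg in aqueous propylene glycol solution (≤ 6.3 MBq). Oral plasma levels were measured by validated HPLC-MS, and IV levels by LC fractionation with accelerator MS. Values are geometric mean (CV%).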

Data set [3] is classed as in vivo, human. Conditions: for Cmax increase vs healthy subjects / exposure (AUC0–48) increase vs healthy subjects: single 600 mg with food. Put shortly: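 Open-label, parallel-group, multicenter trial in men aged 45–79. Groups were Child–Pugh B cirrhosis, severe renal impairment (eGFR 15–29 mL/min/1.73 m2, MDRD equation), and age- and weight-matched healthy controls. Each took two 300 mg tablets 30 min after starting a standardized breakfast. Plasma was sampled pre-dose to 48 h and assayed by validated LC-MS/MS. Parameters used total and unbound concentrations.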

Data set [4] has as its system patients with nonmetastatic castration-resistant prostate cancer (CRPC). The settings on record: 600 mg BID, cited from earlier work.
The conditions of data set [5]: cited from earlier work.
The nature of data set [6]: Solubility in fed vs fasted state simulated intestinal fluid. Type of data set: physicochemical. Conditions: in vitro data (data on file).
Data set [7] deals with plasma proteins. Description: In vitro plasma protein binding. Type of data set: in vitro ADME. The settings on record: human plasma (data on file).
The subject of data set [8] is plasma proteins. Type of data set: in vitro ADME, human. Conditions: ex vivo samples after single oral administration of darolutamide 600 mg. In short, it runs like this: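 Unbound fractions of the parent, both diastereomers and keto metabolite were measured by equilibrium dialysis. Plasma came from healthy male subjects and from non-cancer patients with moderate hepatic or severe renal impairment, after a single oral 600 mg dose taken with food.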

For data set [9] the following is noted: nonmetastatic CRPC, cited from earlier work.
[10] abbreviates: Day 1 (single dose) 600 mg oral with food, median (range).
The mark [11] stands for this setting: Day 7 (multiple doses) 600 mg BID oral with food, median (range).
[12] abbreviates: male, human, plasma, po, 600 mg.
The mark [13] stands for this setting: moderate hepatic impairment (Child–Pugh class B).
Setting [14] is: 100 µg IV 14C-microtracer, 15-min infusion, geometric mean (CV%).
[15] abbreviates: male, human, plasma, iv, 100 µg.
Setting [16] is: male, human, plasma, po, 300 mg, single 300 mg oral 14C-solution, fasted, geometric mean (CV%).
Where [17] appears, read: male, human, plasma, po, 300 mg, single 300 mg oral tablet, fasted, geometric mean (CV%).

“And” between values parts separate entries of the source, which are not always exact repeats. Equal values may be shown once. Read-outs that look alike come from different tables or passages of the source. Marks after values point to notes of the source that are not given here.

With `C[C@@H](Cn1ccc(-c2ccc(C#N)c(Cl)c2)n1)NC(=O)c1cc([C@@H](C)O)[nH]n1` [(S,R)-darolutamide], in data set [1], the “RLIN, linearity factor (ratio of multiple-dose AUC0–12 to single-dose AUC)” value came out at 0.9; the “RAAUC, accumulation ratio based on AUC0–12” value stood at 1.2; the “RACmax, accumulation ratio based on Cmax” value is given as 1.2. Further, in [1] (Day 1 (single dose) 600 mg oral with food, geometric mean/geometric CV% (range)), the “Terminal t½” value is on record as 14.5 h. The tmax in [1] (setting [10]) is 3.97 (1.02–6.02) h. Further, in data set [1] (setting [11]), the tmax was 3.00 (0.967–4.00) h. Further, the “clearance, (S,R)-darolutamide higher vs (S,S)-darolutamide” value in [2] (after the IV dose) turned out to be 2.9 fold.
Regarding `C[C@H](O)c1cc(C(=O)N[C@@H](C)Cn2ccc(-c3ccc(C#N)c(Cl)c3)n2)n[nH]1` [(S,S)-darolutamide], in data set [1], the “RLIN, linearity factor (ratio of multiple-dose AUC0–12 to single-dose AUC)” value came to 1.1; the “RAAUC, accumulation ratio based on AUC0–12” value is 2.3; the “RACmax, accumulation ratio based on Cmax” value was determined as 2.0. Also, the tmax in [1] (setting [10]) is listed as 5.98 (2.50–8.00) h. Besides, in data set [1] (setting [11]), the tmax is recorded as 3.98 (0.00–6.02) h.
As for `CC(O)c1cc(C(=O)N[C@@H](C)Cn2ccc(-c3ccc(C#N)c(Cl)c3)n2)[nH]n1` (stereo partly shown) [Darolutamide], the “RLIN, linearity factor (ratio of multiple-dose AUC0–12 to single-dose AUC)” value in [1] stood at 1.1. In addition, the “trough concentrations reached steady-state levels after” value in data set [1] turned out to be 1 days. The tmax in data set [1] (setting [10]) was 5.97 (2.50–7.95) h; in [1] (setting [11]) it was 3.98 (2.00–5.98) h; in [1] (male, human, plasma, po, 600 mg, median time to peak concentration, oral tablet, single dosing of 600 mg), 4 to 6 h; in data set [3] (Moderate hepatic impairment, single oral 600 mg with food, median (range)), 4.00 (4.00–8.00) h; in data set [3] (Severe renal impairment, single oral 600 mg with food, median (range)) it was 4.00 (3.00–12.0) h; in data set [3] (setting [12]), 4 h. The tmax stood at 1.58 h in [2] (male, human, plasma, po, 300 mg, single 300 mg oral 14C-solution, fasted) and 3.5 h in [2] (male, human, plasma, po, 300 mg, single 300 mg oral tablet, fasted). For the same molecule, the half-life is 13 h in data set [1] (male, human, plasma, oral, 600 mg); 11.6 h in data set [1] (setting [12]); 11.8 h in data set [2] (male, human, plasma, iv, 100 µg, 100 µg IV 14C-microtracer, 15-min infusion, geometric mean (CV%)); 10.6 h in [2] (setting [16]); 15.3 h in data set [2] (setting [17]). Besides, the AUC(0-inf) turned out to be 26200 ng·h/mL in [1] (setting [12]), 45600 ng·h/mL in data set [2] (setting [16]) and 12900 ng·h/mL in [2] (setting [17]). In data set [1], the “RAAUC, accumulation ratio based on AUC0–12” value came to 2.1. Besides, the “RACmax, accumulation ratio based on Cmax” value in data set [1] is on record as 1.9. Further, in data set [1] (single oral dose 600 mg with food, healthy male subjects), the “mean peak plasma concentration” value was determined as 1.77 µg/mL. In data set [1] (twice-daily dosing), the “time to steady state” value is reported as “approximately 2 days”. The “terminal t½ compared with healthy subjects” value in [3] (moderate hepatic impairment) is “did not change”. Further, the “Cmax increase vs healthy subjects” value in data set [3] (setting [13]) amounted to 1.5 fold; in [3] (severe renal impairment) it was 1.6 fold. Besides, the “exposure (AUC0–48) increase vs healthy subjects” value in [3] (setting [13]) amounted to 1.9 fold; in data set [3] (severe renal impairment), 2.5 fold. In data set [3] (severe renal impairment), the “terminal t½ vs healthy subjects” value is given as “prolonged”. Also, the “overall survival hazard ratio vs placebo” value in data set [4] (95% confidence interval 0.53–0.88, p = 0.003) is given as 0.69. Also, the metastasis-free survival in data set [4] (p < 0.001 vs placebo) was 40.4 months. For the same molecule, the “absolute bioavailability of tablet given with food” value in data set [5] is reported as 60–75%. Also, the “solubility in fed vs fasted state simulated intestinal fluid” value in data set [6] was “improved solubility”. In addition, the “mean free (unbound) fraction” value in the data set with plasma proteins [7] was ~ 8% and 8%. The “mean free (unbound) fraction in plasma” value with plasma proteins [8] turned out to be 7.8%. In addition, the “exposure vs patients with normal organ function” value in [9] (patients with mild hepatic impairment) is on record as “not higher”; in data set [9] (patients with mild or moderate renal impairment), “at most only slightly higher”. Further, the “AUC0–inf” value in [2] (setting [14]) is reported as 13,645 (39.5)^a h⋅pg eq/mL. Moreover, in data set [2] (300 mg oral solution), the “fraction absorbed based on amount of total 14C-radioactivity excreted in urine” value is on record as 127%. The “fraction absorbed based on plasma AUC of total 14C-radioactivity” value in data set [2] (300 mg oral solution) is reported as 109%. In addition, the Cmax in data set [2] (setting [14]) is 4127 (27.4)^a pg eq/mL; in [2] (male, human, plasma, po, 300 mg, Cmax, single 300 mg oral 14C-solution, fasted, geometric mean (CV%)) it was 3820 ng/mL; in [2] (male, human, plasma, po, 300 mg, Cmax, single 300 mg oral tablet, fasted, geometric mean (CV%)), 800 ng/mL. For the same molecule, the CL renal was determined as 7.73 mL/min in data set [2] (male, human, po, 300 mg, single 300 mg oral 14C-solution, fasted, geometric mean (CV%)) and 6.52 mL/min in data set [2] (male, human, po, 300 mg, single 300 mg oral tablet, fasted, geometric mean (CV%)). Moreover, the Vd in [2] (setting [15]) amounted to 119 L. Also, the clearance in [2] (setting [15]) came out at 116 mL/min. In addition, the figures for the area under the curve AUC(0-t) in data set [2] (setting [16]) and in data set [2] (setting [17]) were 45300 ng·h/mL and 12400 ng·h/mL, respectively. Also, the bioavailability stood at 98.9% in data set [2] (male, human, plasma, po, 300 mg, F (absolute oral bioavailability), single 300 mg oral 14C-solution, fasted, geometric mean (CV%)); 29.9% in data set [2] (male, human, plasma, po, 300 mg, F (absolute oral bioavailability), single 300 mg oral tablet, fasted, geometric mean (CV%)); 98.9% in [2] (male, human, plasma, po, 300 mg, absolute bioavailability, single 300 mg oral solution, fasted). Further, the Vd/F came to 101 L in [2] (setting [16]) and 514 L in data set [2] (setting [17]). In addition, the CL/F in data set [2] (single 300 mg oral 14C-solution, fasted, geometric mean (CV%)) is recorded as 110 (21.3) mL/min; in data set [2] (single 300 mg oral tablet, fasted, geometric mean (CV%)), 388 (36.2) mL/min. In addition, in data set [2] (single 300 mg oral solution, fasted), the absolute bioavailability was ~ 100%. For the same molecule, the “mean AUC0–inf, oral solution higher than tablet formulation” value in data set [2] (single 300 mg, fasted) is on record as 3.5 fold. In addition, in data set [2] (single 300 mg, fasted), the “mean Cmax, oral solution higher than tablet formulation” value was 4.8 fold. Also, the “absolute bioavailability based on AUC0–inf” value in [2] (single 300-mg oral tablet, fasted state, IV microtracer as reference) is on record as ~ 30%. In addition, the “mean whole blood:plasma ratio of total 14C-radioactivity” value in data set [2] (single oral solution dose) was determined as 0.7.
Consider `CC(=O)c1cc(C(=O)N[C@@H](C)Cn2ccc(-c3ccc(C#N)c(Cl)c3)n2)[nH]n1` [Keto-darolutamide, keto-darolutamide], for which, in data set [1], the “RLIN, linearity factor (ratio of multiple-dose AUC0–12 to single-dose AUC)” value was found to be 1.2; the “trough concentrations reached steady-state levels after” value worked out at 1 days; the “RAAUC, accumulation ratio based on AUC0–12” value was found to be 2.2; the “RACmax, accumulation ratio based on Cmax” value is recorded as 2.0. Besides, the tmax in data set [1] (setting [10]) is listed as 4.00 (2.50–6.02) h. In [1] (setting [11]), the tmax is recorded as 3.00 (1.48–5.97) h. Also, in data set [1] (after single and multiple dosing of darolutamide), the “plasma exposure of keto-darolutamide vs darolutamide” value is “approximately twofold higher”. In addition, in [3] (patients with renal or hepatic impairment, increase less pronounced than for darolutamide), the “plasma exposure (AUC0–48) vs healthy subjects” value was “increased”. Also, in the data set on plasma proteins [7], the “mean free (unbound) fraction” value is 0.2% and < 1%. Besides, in the data set with plasma proteins [8], the “mean free (unbound) fraction in plasma” value was 0.12%. Moreover, the “metabolite:parent total concentration ratio based on AUC0–inf” value in data set [2] (IV microtracer dose) is given as 1.50. For the same molecule, the “metabolite:parent total concentration ratio based on AUC0–inf” value in data set [2] (oral solution dose) was found to be 2.06. In addition, the “metabolite:parent total concentration ratio based on AUC0–inf” value in data set [2] (oral tablet dose) was 1.67 and 1.7.

A word on the half-life: it is how long it takes for the measured level to halve. The term AUC(0-inf) denotes the area under the concentration-time curve extrapolated to infinity. Higher therefore signals more exposure. In general, Vd refers to a proportionality between amount in the body and measured concentration, not a real space. Low values mean confinement near the circulation, high ones extensive tissue distribution. The clearance is a measure of how efficiently the substance is removed, as volume per time. The low end stands for a low capacity for elimination, the high end for a high capacity for elimination. What is called AUC(0-t) is exposure summed from dosing to a finite time, without extrapolation to infinity. A high value points to high exposure. The bioavailability is dose-corrected exposure relative to a reference, in per cent. Higher therefore signals good availability. What is called Vd/F is the volume of distribution divided by bioavailability.
